According to ChEMBL document CHEMBL3808334, “Synthesis and in vitro evaluation of novel triazine analogues as anticancer agents and their interaction studies with bovine serum albumin” (Eur J Med Chem, 2016):

Columns and labels:
T47D [1] = experiment: Growth inhibition of human T47D cells assessed as cell growth at 10^-4 M incubated for 48 hrs by sulforhodamine B assay; format: functional; conditions: read-out: Activity
[2] = Growth inhibition of human HCT15 cells incubated for 48 hrs by sulforhodamine B assay; format: functional; conditions: HCT-15, 48 h
Summary of the method: (§1)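 Cells seeded at 5,000–40,000/well according to doubling time and preincubated 24 h at 37 °C, 5% CO2. Time-zero plates were TCA-fixed. DMSO concentrate was diluted in medium with 50 µg/ml gentamicin to give five concentrations (10-fold or ½ log steps), then exposed 48 h. Cells were TCA-fixed, stained with 0.4% SRB and read at 515 nm. Percent growth was taken against time-zero and control; GI50, TGI and LC50 derived.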

[3] = Growth inhibition of human OVCAR3 cells incubated for 48 hrs by sulforhodamine B assay; format: functional; conditions: OVCAR-3, 48 h
Summary of the method: (§2)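 Cells were plated at 5,000–40,000 per well according to doubling time and preincubated 24 h at 37 °C in 5% CO2; time-zero plates were then TCA-fixed. Five concentrations (10-fold or ½-log dilutions, DMSO stock) were incubated 48 h. Cells were TCA-fixed, stained with 0.4% SRB and read at 515 nm. GI50 was taken where [(Ti−Tz)/(C−Tz)]×100 = 50.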

[4] = Growth inhibition of human PC3 cells incubated for 48 hrs by sulforhodamine B assay; format: functional; conditions: PC-3, 48 h; summary of the method: as §2
[5] = Growth inhibition of human Hs 578T cells incubated for 48 hrs by sulforhodamine B assay; format: functional; summary of the method: as §2
CCRF-CEM = experiment: Growth inhibition of human CCRF-CEM cells assessed as cell growth at 10^-7 M incubated for 48 hrs by sulforhodamine B assay; format: functional; conditions: read-out: Activity
Summary of the method: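 Leukemia line in the five-dose format: five concentrations from 10-fold or ½-log serial dilutions. Plated at 5,000–40,000 cells per well, preincubated 24 h, then compound added for 48 h at 37 °C, 5% CO₂. Sulforhodamine B absorbance read at 515 nm. Growth is computed against time-zero (Tz) and control (C) readings; GI₅₀ is where [(Ti−Tz)/(C−Tz)]×100 = 50.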

K562 = experiment: Growth inhibition of human K562 cells assessed as cell growth at 10^-7 M incubated for 48 hrs by sulforhodamine B assay; format: functional; conditions: K562, 48 h, read-out: Activity
A549 = experiment: Growth inhibition of human A549/ATCC cells assessed as cell growth at 10^-4 M incubated for 48 hrs by sulforhodamine B assay; format: functional; conditions: A549, 48 h, read-out: Activity
KM12 [6] = experiment: Growth inhibition of human KM12 cells assessed as cell growth at 10^-4 M incubated for 48 hrs by sulforhodamine B assay; format: functional; conditions: KM12, 48 h, read-out: Activity
T47D [7] = experiment: Growth inhibition of human T47D cells assessed as cell growth at 10 uM incubated for 48 hrs by sulforhodamine B assay; format: functional; conditions: read-out: Activity
EKVX = experiment: Growth inhibition of human EKVX cells assessed as cell growth at 10^-8 M incubated for 48 hrs by sulforhodamine B assay; format: functional; conditions: read-out: Activity; summary of the method: as §1
[8] = Growth inhibition of human UO31 cells assessed as cell growth at 10^-7 M incubated for 48 hrs by sulforhodamine B assay; format: functional; conditions: UO-31, 48 h, read-out: Activity
[9] = Growth inhibition of human RPMI8226 cells assessed as cell growth at 10^-6 M incubated for 48 hrs by sulforhodamine B assay; format: functional; conditions: RPMI-8226, 48 h, read-out: Activity
NCI-H226 = experiment: Growth inhibition of human NCI-H226 cells assessed as cell growth at 10^-8 M incubated for 48 hrs by sulforhodamine B assay; format: functional; conditions: NCI-H226, 48 h, read-out: Activity
[10] = Growth inhibition of human SF295 cells assessed as cell growth at 10^-5 M incubated for 48 hrs by sulforhodamine B assay; format: functional; conditions: SF-295, 48 h, read-out: Activity
SK-MEL-28 = experiment: Growth inhibition of human SK-MEL-28 cells assessed as cell growth at 10^-5 M incubated for 48 hrs by sulforhodamine B assay; format: functional; conditions: SK-MEL-28, 48 h, read-out: Activity
Albumin [11] = target: T1, Albumin (Bos taurus, UniProt P02769); experiment: Binding affinity to bovine serum albumin assessed as binding constant in absorption spectra by Benesie-Hildebrand plot analysis; format: ADME; conditions: cattle, isolated protein
T1 sequence (P02769 whole entry): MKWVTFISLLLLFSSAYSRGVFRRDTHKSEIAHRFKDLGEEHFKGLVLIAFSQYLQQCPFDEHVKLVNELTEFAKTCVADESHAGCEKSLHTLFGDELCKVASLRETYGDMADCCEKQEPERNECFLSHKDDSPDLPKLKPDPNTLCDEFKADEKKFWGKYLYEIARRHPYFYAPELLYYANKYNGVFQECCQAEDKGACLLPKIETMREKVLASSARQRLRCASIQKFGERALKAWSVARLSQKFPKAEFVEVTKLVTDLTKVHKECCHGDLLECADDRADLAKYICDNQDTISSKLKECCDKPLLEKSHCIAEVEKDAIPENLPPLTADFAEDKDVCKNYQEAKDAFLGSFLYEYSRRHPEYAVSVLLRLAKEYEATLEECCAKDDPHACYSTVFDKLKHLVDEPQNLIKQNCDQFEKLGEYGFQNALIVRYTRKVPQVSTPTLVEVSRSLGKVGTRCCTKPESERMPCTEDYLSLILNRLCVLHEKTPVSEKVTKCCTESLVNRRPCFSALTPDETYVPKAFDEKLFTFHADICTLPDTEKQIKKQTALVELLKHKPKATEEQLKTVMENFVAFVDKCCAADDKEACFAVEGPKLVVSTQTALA
Summary of the method: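 BSA, 10 µM, in 0.1 M phosphate buffer pH 7.4, titrated with compound (0–20 µM per the figure; diluted from 10⁻³ mol L⁻¹ DMSO stocks). Run at 300 K in a 1 cm quartz cell. UV spectra taken 200–800 nm after 5 min equilibration; fluorescence excited at 280 nm, emission 351 nm, slit 10 nm. K is the intercept/slope ratio of a linear fit of 1/(A₀−A) or 1/(F₀−F) vs 1/[compound].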

NCI-H322M = experiment: Growth inhibition of human NCI-H322M cells assessed as cell growth at 10 uM incubated for 48 hrs by sulforhodamine B assay; format: functional; conditions: read-out: Activity
KM12 [12] = experiment: Growth inhibition of human KM12 cells assessed as cell growth at 10 uM incubated for 48 hrs by sulforhodamine B assay; format: functional; conditions: KM12, 48 h, read-out: Activity
[13] = Growth inhibition of human SNB19 cells assessed as cell growth at 10 uM incubated for 48 hrs by sulforhodamine B assay; format: functional; conditions: SNB-19, 48 h, read-out: Activity
MDA-MB-468 = experiment: Growth inhibition of human MDA-MB-468 cells incubated for 48 hrs by sulforhodamine B assay; format: functional; conditions: MDA-MB-468, 48 h; summary of the method: as §2
Albumin [14] = target: T1, Albumin; experiment: Binding affinity to bovine serum albumin assessed as isoemissive point up to 20 uM by fluorescence spectroscopic analysis relative to control; format: ADME; conditions: cattle, isolated protein
Summary of the method: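 Fluorescence titration of 10 µM BSA in 0.1 M phosphate buffer pH 7.4 with compound at 0–20 µM, diluted from DMSO stocks. Excitation 280 nm, slit 10 nm, 1 cm quartz cell, 300 K. Changes in the 350 nm Trp emission, new bands near 370–373 nm and isoemissive points are read against BSA alone.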

[15] = Growth inhibition of human non-small cell lung cancer cells incubated for 48 hrs by sulforhodamine B assay; format: functional; conditions: Cancer cell lines; for CC50: read-out: LC50 (the source's name)
[16] = read-out: LC50 (the source's name)
[17] = read-out: pLC50 (the source's name) (converted)

c1ccc(-c2nc(Nc3ccc(-c4nc5ccccc5[nH]4)cc3)nc(N3CCOCC3)n2)cc1 showed a growth at 100 µM (T47D [1]) of -56%, a GI50 ([2]; read-out: GI50) of 343 nM and a TGI ([2]; read-out: TGI) of 1540 nM. The GI50 ([2]; read-out: pGI50 (converted)) was 347 nM, the TGI ([2]; read-out: pTGI (converted)) was 1550 nM and the GI50 ([3]; read-out: GI50) was 1520 nM. It also gave a CC50 [3, 16] of 5830 nM, a TGI ([3]; read-out: TGI) of 2980 nM and a GI50 ([3]; read-out: pGI50 (converted)) of 1510 nM. For the same molecule, the CC50 [3, 17] was 5890 nM, the TGI ([3]; read-out: pTGI (converted)) was 2950 nM and the GI50 ([4]; read-out: GI50) was 1800 nM. For the same molecule, the CC50 [4, 16] was 7370 nM, the TGI ([4]; read-out: TGI) was 3640 nM and the GI50 ([4]; read-out: pGI50 (converted)) was 1820 nM. For the same molecule, the CC50 [4, 17] was 7410 nM, the TGI ([4]; read-out: pTGI (converted)) was 3630 nM and the GI50 ([5]; read-out: GI50) was 1890 nM. The CC50 [5, 16] was over 100000 nM, the TGI ([5]; read-out: TGI) was 6040 nM and the GI50 ([5]; read-out: pGI50 (converted)) was 1910 nM. For the same molecule, the CC50 [5, 17] was over 100000 nM, the TGI ([5]; read-out: pTGI (converted)) was 6030 nM and the growth at 0.1 µM (CCRF-CEM) was 99%. It also gave a growth at 0.1 µM (K562) of 96%, a growth at 100 µM (A549) of -64% and a growth at 100 µM (KM12 [6]) of -86%. It also gave a growth at 10 µM (T47D [7]) of -62.3%, a growth at 0.01 µM (EKVX) of 92% and a growth at 0.1 µM [8] of 82%. For the same molecule, the growth at 1 µM [9] was 54%, the growth at 0.01 µM (NCI-H226) was 107% and the growth at 10 µM [10] was -76%. The growth at 10 µM (SK-MEL-28) was -86%, the K (Albumin [11]) was 1.2 ×10⁵ /M and the growth at 10 µM (NCI-H322M) was -0.47%. For the same molecule, the growth at 10 µM (KM12 [12]) was -76.6%, the growth at 10 µM [13] was -18.6% and the GI50 (MDA-MB-468; read-out: GI50) was 2130 nM. It also gave a CC50 (MDA-MB-468; [16]) of 9030 nM, a TGI (MDA-MB-468; read-out: TGI) of 4390 nM and a GI50 (MDA-MB-468; read-out: pGI50 (converted)) of 2140 nM. For the same molecule, the CC50 (MDA-MB-468; [17]) was 9120 nM, the TGI (MDA-MB-468; read-out: pTGI (converted)) was 4370 nM and the Activity (Albumin [14]) was 357 nm. It also gave a GI50 [15] of 1740 nM, a TGI [15] of 3670 nM and a CC50 [15] of 14200 nM.

Clc1ccc(-c2nc(Nc3ccc(-c4nc5ccccc5[nH]4)cc3)nc(N3CCOCC3)n2)cc1 showed a growth at 100 µM (T47D [1]) of -32%, a GI50 ([2]; read-out: GI50) of 188 nM and a TGI ([2]; read-out: TGI) of 412 nM. It also gave a GI50 ([2]; read-out: pGI50 (converted)) of 191 nM, a TGI ([2]; read-out: pTGI (converted)) of 407 nM and a GI50 ([3]; read-out: GI50) of 374 nM. The CC50 [3, 16] was 3990 nM, the TGI ([3]; read-out: TGI) was 1370 nM and the GI50 ([3]; read-out: pGI50 (converted)) was 372 nM. The CC50 [3, 17] was 3980 nM, the TGI ([3]; read-out: pTGI (converted)) was 1380 nM and the GI50 ([4]; read-out: GI50) was 376 nM. For the same molecule, the TGI ([4]; read-out: TGI) was 1330 nM, the GI50 ([4]; read-out: pGI50 (converted)) was 380 nM and the TGI ([4]; read-out: pTGI (converted)) was 1320 nM. It also gave a GI50 ([5]; read-out: GI50) of 700 nM, a CC50 [5, 16] of over 100000 nM and a TGI ([5]; read-out: TGI) of 3020 nM. For the same molecule, the GI50 ([5]; read-out: pGI50 (converted)) was 708 nM, the CC50 [5, 17] was over 100000 nM and the TGI ([5]; read-out: pTGI (converted)) was 3020 nM. For the same molecule, the growth at 0.1 µM (CCRF-CEM) was 99%, the growth at 0.1 µM (K562) was 92% and the growth at 100 µM (A549) was -53%. It also gave a growth at 100 µM (KM12 [6]) of -67%, a growth at 10 µM (T47D [7]) of -64.8% and a growth at 0.01 µM (EKVX) of 90%. It also gave a growth at 0.1 µM [8] of 92%, a growth at 1 µM [9] of -20% and a growth at 0.01 µM (NCI-H226) of 101%. The growth at 10 µM [10] was -85%, the growth at 10 µM (SK-MEL-28) was -81% and the K (Albumin [11]) was 1 ×10⁵ /M. For the same molecule, the growth at 10 µM (NCI-H322M) was -92.8%, the growth at 10 µM (KM12 [12]) was -91.3% and the growth at 10 µM [13] was -81.2%. For the same molecule, the GI50 (MDA-MB-468; read-out: GI50) was 516 nM, the TGI (MDA-MB-468; read-out: TGI) was 1820 nM and the GI50 (MDA-MB-468; read-out: pGI50 (converted)) was 513 nM. It also gave a TGI (MDA-MB-468; read-out: pTGI (converted)) of 1820 nM, an Activity (Albumin [14]) of 349 nm and a GI50 [15] of 1150 nM. The TGI [15] was 2590 nM and the CC50 [15] was 5580 nM.
